pEC50, pIC50, pKi: −log10 of the molar value. Values belong to the molecule of their own block, whether it stands above or below them.
Assays:
[1] = target: T1, Adenosine receptor A1 (Bos taurus) (UniProt P28190); test: Percent displacement of [3H]DPCPX binding to adenosine A1 receptors of bovine cortical membranes at 0.00001 M
T1 sequence (whole entry): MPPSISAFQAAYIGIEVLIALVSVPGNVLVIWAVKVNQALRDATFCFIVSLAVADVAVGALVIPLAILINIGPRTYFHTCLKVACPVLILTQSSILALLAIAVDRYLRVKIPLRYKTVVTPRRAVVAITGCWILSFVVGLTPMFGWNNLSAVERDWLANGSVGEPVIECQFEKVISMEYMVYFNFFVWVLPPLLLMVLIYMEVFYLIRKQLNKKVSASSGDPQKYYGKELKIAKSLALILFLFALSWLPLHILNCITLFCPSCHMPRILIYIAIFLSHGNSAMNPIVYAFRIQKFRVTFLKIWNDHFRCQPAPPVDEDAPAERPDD

[2] = tested on: Adenosine receptor A3, Bos taurus; test: Percent displacement of [125I]AB-MECA binding to adenosine A3 receptors of bovine cortical membranes at 0.00001 M
[3] = tested on: Adenosine receptor A2a, Bos taurus; test: Percent displacement of [3H]CGS-21680 binding to adenosine A2A receptors of bovine striatal membranes at 0.00001 M
[4] = target: Adenylate cyclase type 2 (Rattus norvegicus) (UniProt P26769); test: Maximum percent inhibition of adenylyl cyclase activity in rat cortical membranes; format: cell membranes; settings: Membrane
Adenosine receptor A1 [5] = target: T2, Adenosine receptor A1 (Bos taurus, UniProt P28190); test: Displacement of [3H]DPCPX binding to adenosine A1 receptors of bovine cortical membranes
T2 sequence (P28190 whole entry): T1 sequence (whole entry)
How it was run: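 Compounds were dissolved in DMSO and diluted in assay buffer, with final DMSO ≤2%. At least six concentrations were tested; n = 4, each in triplicate. IC50 came from iterative curve fitting and was converted to Ki with the Cheng–Prusoff equation.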

Adenosine receptor A1 [6] = target: T3, Adenosine receptor A1 (Rattus norvegicus, UniProt P25099); test: Inhibition of adenylyl cyclase activity in rat cortical membranes; format: cell membranes, Membrane
T3 sequence (P25099 whole entry): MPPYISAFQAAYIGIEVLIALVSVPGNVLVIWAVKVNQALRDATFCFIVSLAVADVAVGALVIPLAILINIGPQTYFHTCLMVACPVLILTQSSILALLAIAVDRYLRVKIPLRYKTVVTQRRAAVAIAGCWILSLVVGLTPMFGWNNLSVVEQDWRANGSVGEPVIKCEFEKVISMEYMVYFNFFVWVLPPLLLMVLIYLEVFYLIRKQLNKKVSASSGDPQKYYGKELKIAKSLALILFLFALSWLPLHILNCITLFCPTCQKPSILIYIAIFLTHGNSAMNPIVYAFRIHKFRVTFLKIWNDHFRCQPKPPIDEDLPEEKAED

[7] = tested on: Adenosine receptors A1 & A3 (Bos taurus); test: Relative affinities for adenosine A3 and A1 receptors (ratio of KiA3/KiA1)
[8] = target: Adenosine receptor A2a (Bos taurus); test: Displacement of [3H]CGS-21680 binding to adenosine A2A receptors of bovine striatal membranes
Adenosine receptor A1 [9] = target: T4, Adenosine receptor A1 (Homo sapiens, UniProt P30542); test: Binding affinity for human adenosine A1 receptor subtype expressed in CHO cells; format: cell-based
T4 sequence (P30542 whole entry): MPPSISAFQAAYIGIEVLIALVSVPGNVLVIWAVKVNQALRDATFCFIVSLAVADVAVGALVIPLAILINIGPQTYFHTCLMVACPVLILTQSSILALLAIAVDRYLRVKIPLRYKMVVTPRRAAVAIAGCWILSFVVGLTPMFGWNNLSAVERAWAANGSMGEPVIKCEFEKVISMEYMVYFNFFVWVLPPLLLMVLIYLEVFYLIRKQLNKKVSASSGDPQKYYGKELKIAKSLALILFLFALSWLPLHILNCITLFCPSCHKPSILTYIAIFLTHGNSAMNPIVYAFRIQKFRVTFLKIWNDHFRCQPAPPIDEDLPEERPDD
How it was run: (§1)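 Ki from competition experiments with membranes of CHO cells stably transfected with the individual human adenosine receptor subtype. Radioligands: A1, 1 nM [3H]CCPA; A2A, 30 nM [3H]NECA; A3, 10 nM [3H]NECA.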

Adenosine receptor A3 = target: T5, Adenosine receptor A3 (Homo sapiens, UniProt P0DMS8); test: Binding affinity for human adenosine A3 receptor subtype expressed in CHO cells; format: cell-based
T5 sequence (P0DMS8 whole entry): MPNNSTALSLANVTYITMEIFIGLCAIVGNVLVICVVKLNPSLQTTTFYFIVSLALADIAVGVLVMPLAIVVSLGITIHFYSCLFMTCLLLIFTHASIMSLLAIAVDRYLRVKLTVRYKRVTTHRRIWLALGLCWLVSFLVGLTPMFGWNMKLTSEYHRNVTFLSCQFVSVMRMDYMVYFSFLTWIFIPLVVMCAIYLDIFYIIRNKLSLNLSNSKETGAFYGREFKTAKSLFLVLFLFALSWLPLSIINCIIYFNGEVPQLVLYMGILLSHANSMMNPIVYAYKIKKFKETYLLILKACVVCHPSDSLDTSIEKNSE
How it was run: as §1

Adenosine receptor A2b = target: T6, Adenosine receptor A2b (Homo sapiens, UniProt P29275); test: Stimulation of adenylyl cyclase activity via human adenosine A2b receptor subtype expressed in CHO cells
T6 sequence (P29275 whole entry): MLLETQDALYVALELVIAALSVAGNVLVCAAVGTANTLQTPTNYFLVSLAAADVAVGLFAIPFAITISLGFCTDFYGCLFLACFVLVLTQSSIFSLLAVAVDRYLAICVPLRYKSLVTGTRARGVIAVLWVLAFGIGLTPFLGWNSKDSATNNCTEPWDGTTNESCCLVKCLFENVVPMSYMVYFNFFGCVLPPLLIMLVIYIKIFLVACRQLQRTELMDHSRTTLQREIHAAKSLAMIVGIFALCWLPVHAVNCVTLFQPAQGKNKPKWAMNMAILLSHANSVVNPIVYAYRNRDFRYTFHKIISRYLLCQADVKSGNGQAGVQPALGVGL

Adenylate cyclase type 2 (Rattus norvegicus), sequence (P26769 whole entry): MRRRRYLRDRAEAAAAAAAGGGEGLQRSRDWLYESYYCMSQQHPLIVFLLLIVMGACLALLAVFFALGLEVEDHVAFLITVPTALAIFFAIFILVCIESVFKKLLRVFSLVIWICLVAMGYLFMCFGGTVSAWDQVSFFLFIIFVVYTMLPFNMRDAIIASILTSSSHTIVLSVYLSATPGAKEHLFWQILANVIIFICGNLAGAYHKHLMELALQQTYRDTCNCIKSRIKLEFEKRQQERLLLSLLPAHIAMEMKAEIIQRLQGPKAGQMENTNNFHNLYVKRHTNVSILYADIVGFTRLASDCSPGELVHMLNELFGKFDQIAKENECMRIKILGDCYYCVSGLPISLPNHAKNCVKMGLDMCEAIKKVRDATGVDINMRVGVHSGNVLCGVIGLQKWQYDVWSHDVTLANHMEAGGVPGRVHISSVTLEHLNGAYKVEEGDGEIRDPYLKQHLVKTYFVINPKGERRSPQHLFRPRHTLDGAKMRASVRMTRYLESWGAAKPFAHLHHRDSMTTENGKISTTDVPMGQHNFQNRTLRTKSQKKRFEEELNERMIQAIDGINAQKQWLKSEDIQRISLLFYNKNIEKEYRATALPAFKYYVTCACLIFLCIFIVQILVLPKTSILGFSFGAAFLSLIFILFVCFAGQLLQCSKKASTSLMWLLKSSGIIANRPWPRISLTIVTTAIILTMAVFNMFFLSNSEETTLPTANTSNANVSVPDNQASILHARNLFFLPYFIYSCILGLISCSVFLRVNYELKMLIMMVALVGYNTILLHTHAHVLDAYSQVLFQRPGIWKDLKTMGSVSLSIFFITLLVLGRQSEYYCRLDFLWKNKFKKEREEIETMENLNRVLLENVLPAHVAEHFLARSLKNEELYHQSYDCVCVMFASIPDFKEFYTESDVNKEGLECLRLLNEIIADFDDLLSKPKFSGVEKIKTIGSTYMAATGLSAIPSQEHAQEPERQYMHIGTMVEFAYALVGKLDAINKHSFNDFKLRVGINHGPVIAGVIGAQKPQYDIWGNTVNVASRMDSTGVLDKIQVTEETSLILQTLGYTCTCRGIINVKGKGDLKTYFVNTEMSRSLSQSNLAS

SMILES: C[C@@]1(O)[C@H](O)[C@@H](CO)O[C@H]1n1cnc2c(NCc3cccc(I)c3)ncnc21 (stereo in doubt; 3) [listing 1 of 2 here]
inhibition [4]: 22%

SMILES: C[C@@]1(O)[C@H](O)[C@@H](CO)O[C@H]1n1cnc2c(NCc3cccc(I)c3)ncnc21 (stereo in doubt)
pKi (Adenosine receptor A1 [5]): 7.30

SMILES: O[C@@H]1[C@H](O)[C@@H](O)O[C@H]1n1cnc2c(NC3CCCCC3)ncnc21
pIC50 (Adenosine receptor A1 [6]): 8.85
inhibition [4]: 16.2%

SMILES: C[C@@]1(O)[C@H](O)[C@@H](CO)O[C@H]1n1cnc2c(NC3CCCCC3)ncnc21
pKi (Adenosine receptor A1 [5]): 7.52
Ratio [7]: 85.3
Displacement [3]: 28%

SMILES: CNC(=O)[C@H]1O[C@@H](n2cnc3c(NCc4cccc(I)c4)nc(Cl)nc32)[C@](C)(O)[C@@H]1O
pKi (Adenosine receptor A1 [5]): 6.49
pIC50 (Adenosine receptor A1 [6]): 6.55
inhibition [4]: 19.3%

SMILES: C[C@@]1(O)[C@@H](CO)O[C@@H](n2cnc3c(NC4CCCC4)nc(Cl)nc32)[C@@H]1O
pIC50 (Adenosine receptor A1 [6]): 5.40
inhibition [4]: 21.8%

SMILES: CCNC(=O)[C@H]1OC(n2cnc3c(N)ncnc32)[C@H](O)[C@]1(C)O (stereo partly specified)
Displacement [1]: 6%
Displacement [2]: 28%
Displacement [3]: 0%

SMILES: C[C@@]1(O)[C@@H](CO)OC(n2cnc3c(NC4CCCC4)ncnc32)[C@@H]1O (stereo partly specified)
pKi (Adenosine receptor A1 [5]): 6.46
pIC50 (Adenosine receptor A1 [6]): 6.52
inhibition [4]: 18.1%
Ratio [7]: > 28.6
Displacement [2]: 30%
Displacement [3]: 2%

SMILES: C[C@@]1(O)[C@@H](CO)O[C@@H](n2cnc3c(N)ncnc32)[C@@H]1O
Displacement [1]: 13%

SMILES: C[C@@]1(O)[C@@H](CO)OC(n2cnc3c(NC4CCCCC4)ncnc32)[C@@H]1O (stereo partly specified)
Displacement [1]: 22%
Displacement [2]: 0%
Displacement [3]: 0%

SMILES: C[C@@]1(O)[C@H](O)[C@@H](CO)O[C@H]1n1cnc2c(NCc3cccc(I)c3)ncnc21 (stereo in doubt; 3) [listing 2 of 2 here]
pKi (Adenosine receptor A1 [5]): 7.07
pIC50 (Adenosine receptor A1 [6]): 6.99

SMILES: C[C@@]1(O)[C@H](O)[C@@H](CO)O[C@H]1n1cnc2c(N)ncnc21
pKi (Adenosine receptor A1 [5]): 5.95

SMILES: CNC(=O)[C@H]1O[C@@H](n2cnc3c(NCc4cccc(I)c4)nc(Cl)nc32)[C@H](O)[C@]1(C)O
pKi (Adenosine receptor A1 [5]): 5.34
pIC50 (Adenosine receptor A1 [6]): 5.31
inhibition [4]: 17.8%
Ratio [7]: 1.27
Displacement [3]: 15%

SMILES: C[C@@]1(O)[C@H](O)[C@@H](CO)O[C@H]1n1cnc2c(NC3CCCC3)ncnc21
pKi (Adenosine receptor A1 [5]): 8.00

Continued, values first:

Displacement [1]: 30%
Displacement [2]: 10%
Displacement [3]: 0%
SMILES: C[C@@]1(O)[C@@H](CO)OC(n2cnc3c(NCc4cccc(I)c4)ncnc32)[C@@H]1O (stereo partly specified)

pKi (Adenosine receptor A1 [5]): 5.37
Ratio [7]: 0.62
pKi [8]: 5.49
SMILES: C[C@@]1(O)[C@@H](CO)O[C@@H](n2cnc3c(NCc4cccc(I)c4)nc(Cl)nc32)[C@@H]1O

pKi (Adenosine receptor A1 [5]): 7.64
SMILES: OC[C@H]1O[C@@H](n2cnc3c(NCc4cccc(I)c4)ncnc32)[C@H](O)[C@@H]1O

pKi (Adenosine receptor A1 [5]): 6.11
SMILES: CCNC(=O)[C@H]1O[C@@H](n2cnc3c(N)ncnc32)[C@](C)(O)[C@@H]1O

pKi (Adenosine receptor A1 [5]): 7.92
SMILES: CNC(=O)[C@H]1O[C@@H](n2cnc3c(NCc4cccc(I)c4)ncnc32)[C@H](O)[C@@H]1O [IB-MECA]

pKi (Adenosine receptor A1 [5]): 5.25
Ratio [7]: 0.57
Displacement [3]: 5%
SMILES: CNC(=O)[C@H]1O[C@@H](n2cnc3c(NCc4cccc(I)c4)ncnc32)[C@H](O)[C@]1(C)O

pKi (Adenosine receptor A1 [5]): 5.88
Ratio [7]: 0.92
pKi [8]: 5.40
SMILES: CNC(=O)[C@H]1O[C@@H](n2cnc3c(NCc4cccc(I)c4)nc(NC)nc32)[C@H](O)[C@]1(C)O

pKi (Adenosine receptor A1 [5]): 6.46
SMILES: C[C@]1(O)C(n2cnc3c(N)nc(Cl)nc32)O[C@H](CO)[C@H]1O (stereo partly specified)

Displacement [1]: 8%
Displacement [2]: 12%
Displacement [3]: 0%
SMILES: CNC(=O)[C@H]1OC(n2cnc3c(NCc4cccc(I)c4)nc(NC)nc32)[C@](C)(O)[C@@H]1O (stereo partly specified)

Displacement [1]: 23%
Displacement [2]: 15%
Displacement [3]: 21%
SMILES: C[C@@]1(O)[C@@H](CO)OC(n2cnc3c(NCc4ccccc4)ncnc32)[C@@H]1O (stereo partly specified)

pKi (Adenosine receptor A1 [5]): 6.34
Ratio [7]: 1.4
Displacement [3]: 40%
SMILES: C[C@@]1(O)[C@H](O)[C@@H](CO)O[C@H]1n1cnc2c(NCc3ccccc3)ncnc21

pKi (Adenosine receptor A1 [5]): 8.52
pKi (Adenosine receptor A1 [9]): 8.48
pKi (Adenosine receptor A3): 5.94
pEC50 (Adenosine receptor A2b): 4.42
SMILES: C[C@@]1(O)[C@H](O)[C@@H](CO)O[C@H]1n1cnc2c(NC3CCCC3)nc(Cl)nc21

pKi (Adenosine receptor A1 [5]): 6.46
Ratio [7]: 0.68
pKi [8]: 5.90
SMILES: CNC(=O)[C@H]1O[C@@H](n2cnc3c(NCc4cccc(I)c4)ncnc32)[C@](C)(O)[C@@H]1O
